Measured values as given in the EternaBench riboswitch data.

Tested on: MS2 coat protein
Assay: apparent Kd, MS2 coat protein; higher = weaker binding; RNA-MaP array; FMN 200 µM where present
In short: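 In 100 mM Tris-HCl pH 7.5, 80 mM KCl, 4 mM MgCl2, BSA, DTT, yeast tRNA and Tween-20, SNAP-549-labelled MS2 coat protein was titrated from 0.7 or 1.5 nM, doubling to 3 µM, over designs transcribed by stalled E. coli RNA polymerase on Illumina sequencing-chip clusters. This was done first without ligand, then with ligand held constant. After green signal was normalised to red-channel RNA signal and control-cluster median Fmax, the apparent Kd was taken as the median of filtered per-cluster binding-curve fits.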

[1] = designed as: OFF switch for flavin mononucleotide, no ligand
[2] = ligand present: flavin mononucleotide, designed as: OFF switch for flavin mononucleotide
[3] = designed as: ON switch for flavin mononucleotide, no ligand
[4] = ligand present: flavin mononucleotide, designed as: ON switch for flavin mononucleotide

“UUAUUACGAGGAUAUCGUUUUUAUCACAUGAGGAUCACCCAUGUAAUUUAUGUUUCGUUUCGAGAAGGCGUUUGUU” was tested, and the “apparent Kd” value [1] was 23.4 nM and the “apparent Kd” value [2] was 19.6 nM.

“UCGAACUUUCGUGUAAUUCGCACAUGAGGAUCACCCAUGUACGAGGAUAUGUACCUAAACGGCUAACAGAAGGCGUACUGGGCA” was tested, and the “apparent Kd” value [1] was 170 nM and the “apparent Kd” value [2] was 106 nM.

For “AAACAAACAACGCAGGAUAUGCAAAAACCCACAUGAGGAUCACCCAUGUCCCAACAACAAACAAAGCAGAAGGGCGAACAAACAAA”, the “apparent Kd” value [3] was 105 nM and the “apparent Kd” value [4] was 55.4 nM.

For “CGUAGGAUGCAGAAGGCAUGAACAUGAGGAUCACCCAUGUCAAAAGACAUGAGGAUAUGCAUCCUACGAAAAGUGCGAAAGCAC”, the “apparent Kd” value [3] was 17.5 nM and the “apparent Kd” value [4] was 5.6 nM.

“AGAUCGAGUGUGAGGAUAUUGACCGGACGACCCAUCGAGAAGGCACAUGAGGAUCACCCAUGUGAUUCGGUUUA” was tested, and the “apparent Kd” value [1] was 15.2 nM and the “apparent Kd” value [2] was 32.5 nM.

“AAAACAUGAGGAUCACCCAUGUAAAGAUCGGUUAAUAAAAGUGAGGAUAUACUAAAUUUUAUAUAGUAGAAGGCACUGGGUACA” was tested, and the “apparent Kd” value [3] was 22.9 nM and the “apparent Kd” value [4] was 30.1 nM.

“GCACGGUAUGUAGGAUAUGCAUAGCAUUGCUAUGCAGAAGGACAUGAGGAUCACCCAUGUAUGUAUUCCAUACUAAUCCCGUGC” was tested, and the “apparent Kd” value [1] was 5.89 nM and the “apparent Kd” value [2] was 5.79 nM.

“UUUAUAUUCAGAGGAUAUUGAUGUUGUAUUUUACAAGAAGGCUGAUUGUUUUGUAAUGUUAUUAUACAUGAGGAUCACCCAUGU” was tested, and the “apparent Kd” value [3] was 22.1 nM and the “apparent Kd” value [4] was 15.6 nM.

“CUAUUAUUGAUCCAUUUUUUCAACAUGAGGAUCACCCAUGUGCAGGAUAUCGUGAUUAUUAUCAACGAGAAGGGCAGAUUCACG” was tested, and the “apparent Kd” value [1] was 59.3 nM and the “apparent Kd” value [2] was 178 nM.

In the case of “ACACGACAUGAGGAUCACCCAUGUGAGGAUAUCGAACUCAACUAAGCACAAAGUAACCCGAGAAGGCACACAAU”, the “apparent Kd” value [1] is reported as 25.1 nM and the “apparent Kd” value [2] is reported as 24.1 nM.

With “UCGGCGCGAGGAUAUACGUUUGCGCGUUUUCGUUUUUGCGUACAUGAGGAUCACCCAUGUAGAAGGCGCGCCGC” the “apparent Kd” value [1] was 12.8 nM and the “apparent Kd” value [2] was 18 nM.

In the case of “GCGUUCAUGUAGAAGGUACCUACAACAUAUUAUAAACGCUAGACACAUGAGGAUCACCCAUGUUGUAAGGAUAUACAUGAACGC”, the “apparent Kd” value [3] is reported as 49 nM and the “apparent Kd” value [4] is reported as 22 nM.

With “AAAACGUGAGGAUAUCCAAUAUAUGACAUGAGGAUCACCCAUGUUUCCACUCGUACCUCCGGAGAAGGCACUUUUU” the “apparent Kd” value [1] was 54.6 nM and the “apparent Kd” value [2] was 44.9 nM.

With “AUCCGGGCUAACAUGAGGAUCACCCAUGUGUUAUACUUAAUAUAGGAUAUGUUUAUACUUUUUGGGCAGAAGGAUGGCCCGGAU” the “apparent Kd” value [3] was 83.1 nM and the “apparent Kd” value [4] was 68.8 nM.

In the case of “CGGUCGAUAUCAGGAUAUCGAUUAAUUACAUGAGGAUCACCCAUGUUGACAAGGAAUAUAACAUGCGAGAAGGGAUUACGAUCG”, the “apparent Kd” value [3] is reported as 10.1 nM and the “apparent Kd” value [4] is reported as 8.45 nM.

In the case of “GCGAGGACGGCAGGAUAUUGACAUGAGGAUCACCCAUGUAUUUGGGAGUGUUCACUGAAUUCUUACGAGAAGGGCCGUCCACGC”, the “apparent Kd” value [1] is reported as 312 nM and the “apparent Kd” value [2] is reported as 261 nM.

With “UAUCGCAGUGCAGGAUAUCCAAGGUUUGGCGAAGGAGAAGGGCACGCGACAUGAGGAUCACCCAUGUAAAGUGUGGCGUCCUCU” the “apparent Kd” value [1] was 116 nM and the “apparent Kd” value [2] was 62.2 nM.

For “AUCAGCUCGACAGGAUAUACAUCACUGCUUCGGCAGUGUAUCUUAAUAACAUGAGGAUCACCCAUGUAGAAGGGUCGAGCUGAU”, the “apparent Kd” value [1] was 17.8 nM and the “apparent Kd” value [2] was 31.6 nM.

For “CGCUAGUCAGGAUAUACGAACAUGUCAAAAGACGUGAAGGGACAUGAGGAUCACCCAUGUAGAAGGGACUAGCG”, the “apparent Kd” value [1] was 36.8 nM and the “apparent Kd” value [2] was 206 nM.

With “AAAAGGUGAGGAUAUACAUGAGGAUCACCCAUGUAGAAAGGAAGUGUAAAAAAAAAGUGUAGAAGGCAUCAUGA” the “apparent Kd” value [1] was 58.7 nM and the “apparent Kd” value [2] was 60.6 nM.

For “CGCUAAGAGAACGAUACGAGAAGACAUGAGGAUCACCCAUGUAGAAGGACAACGGAAUAAACGUUGUAGGAUAUACAUUUAGCG”, the “apparent Kd” value [1] was 16.9 nM and the “apparent Kd” value [2] was 19.8 nM.

With “AUCUCAGGACGAGGAUAUCAAUACAUGAGGAUCACCCAUGUAUGAUUACUGUGAUCCUUCAAGGCUGAGAAGGCGUCCCAAAUG” the “apparent Kd” value [1] was 12.2 nM and the “apparent Kd” value [2] was 27 nM.

In the case of “UUUAUACAUGAGGAUCACCCAUGUUAGGAUAUGGCUUUAAUGCCGCCGUCAUUAUCCGCCAGAAGGGACGUGUC”, the “apparent Kd” value [1] is reported as 32.2 nM and the “apparent Kd” value [2] is reported as 30.4 nM.

For “AAUAACAGAGGAUAUACUAUUUUAUGUGUUUAUUGUUUUGAACAUGAGGAUCACCCAUGUAGAAGGCUGAUUGA”, the “apparent Kd” value [1] was 47.8 nM and the “apparent Kd” value [2] was 56.3 nM.

In the case of “GUAGAGUAGUGAGGAUAUACGAGUACGAUAGUACGGCGAUCCAUUAAUACAUGAGGAUCACCCAUGUAGAAGGCACUUCUCUAC”, the “apparent Kd” value [1] is reported as 6.6 nM and the “apparent Kd” value [2] is reported as 84 nM.

In the case of “UCUGCCGCCGUGAGGAUAUGCCCAAAUAAAAGCGGGCAGAAGGCACAUGAGGAUCACCCAUGUCCCGCGGUUUU”, the “apparent Kd” value [1] is reported as 15.8 nM and the “apparent Kd” value [2] is reported as 38.4 nM.

In the case of “AUGUGAGCAGGAUAUGCAGGUGUGCCGGAAGAAAGAAGAGGACAUGAGGAUCACCCAUGUAGAAGGGCUAGCCC”, the “apparent Kd” value [1] is reported as 49 nM and the “apparent Kd” value [2] is reported as 31.3 nM.

With “UAAAUGUGAGGAUAUUCGAAUAACUCGGAGACGAGUUGUUCGGAGAAGGCACAUGAGGAUCACCCAUGUUCCUU” the “apparent Kd” value [1] was 22.5 nM and the “apparent Kd” value [2] was 216 nM.

In the case of “UUUAAUCGAAACAUGAGGAUCACCCAUGUGUUGUAAUUAACAUAGGAUAUUUGUAUGCUUUUGUAAGAGAAGGAUGAUAAUACU”, the “apparent Kd” value [3] is reported as 21.2 nM and the “apparent Kd” value [4] is reported as 16.1 nM.

With “CCCGGGCCUGUGAGGAUAUCGGGCCCGAAAGGGUUUGAGAAGGCACAUGAGGAUCACCCAUGUAAGGGUUUGGG” the “apparent Kd” value [1] was 33.8 nM and the “apparent Kd” value [2] was 24.7 nM.

In the case of “CAGCUGAAAGUGAGGAUAUAGACUGCUUCGGCAGUCUAGAAGGCACAUGAGGAUCACCCAUGUCUCAACAGCUG”, the “apparent Kd” value [1] is reported as 16.6 nM and the “apparent Kd” value [2] is reported as 70.2 nM.

With “UUCCGGCGUGUAGGAUAUGGAUCCGAUUAGGAUCCAGAAGGACAUGAGGAUCACCCAUGUACAUGUAAACAGUCAUCACCGGAC” the “apparent Kd” value [1] was 9.63 nM and the “apparent Kd” value [2] was 87.3 nM.

In the case of “CUCAUGUAAGGAUAUCAGUAGUAAAAAAAUAAAAUUACUACUGAGAAGGUACAUGAGGAUCACCCAUGUCCUGG”, the “apparent Kd” value [1] is reported as 33.3 nM and the “apparent Kd” value [2] is reported as 17.9 nM.

In the case of “AUUUUGUGAGGAUAUCAGGUGUGCUAGCGUACUGGUACAUCUGAGAAGGCACAUGAGGAUCACCCAUGUUUAUU”, the “apparent Kd” value [1] is reported as 26.6 nM and the “apparent Kd” value [2] is reported as 60 nM.

In the case of “GCACUGCGAGGAUAUACAUGAGGAUCACCCAUGUGUCGGCAGCGAUGCCAGUACAAAUGUAGAAGGCGCGUAAA”, the “apparent Kd” value [1] is reported as 25.9 nM and the “apparent Kd” value [2] is reported as 114 nM.

For “UAAACGUUCUAGAAGGUGCUUUUGUUAAACAAGCAAGGAUAUAGACAUGAGGAUCACCCAUGUCUUUGUGACAUCGACAUACUU”, the “apparent Kd” value [1] was 8.44 nM and the “apparent Kd” value [2] was 11.2 nM.

For “AAGGGCUGAGGAUAUGCGCGGGCAAGAUCCUCAAUCCCAAAACAUGAGGAUCACCCAUGUAGAAGGCAGAAAUA”, the “apparent Kd” value [1] was 33.2 nM and the “apparent Kd” value [2] was 24.2 nM.

With “CCAUAUAACUGAGGAUAUGAUCACCACUAACAUUCAGAAGGCAGACAUGAGGAUCACCCAUGUGAUUUCUCAAUAUUAUACAUC” the “apparent Kd” value [1] was 572 nM and the “apparent Kd” value [2] was 363 nM.

In the case of “CCGACGAAAAUCGGGCUACAUGAGGAUCACCCAUGUGCUUCACAGGAUAUGGUACGUAGUGAGUUCCAGAAGGGUGAUUAAUCU”, the “apparent Kd” value [3] is reported as 205 nM and the “apparent Kd” value [4] is reported as 129 nM.

“CGGUGCUGAGGAUAUACAUGAGGAUCACCCAUGUGUUCCGGCUAGCUGACUGGCGCUUGUAGAAGGCAGUACUG” was tested, and the “apparent Kd” value [1] was 17.3 nM and the “apparent Kd” value [2] was 101 nM.

For “UAGUAUAAGGGCAUUAAACAUGAGGAUCACCCAUGUACGAUAGAGGAUAUGCAUUUCAGUUGAGAGUAGAAGGUUAGAGAAGGG”, the “apparent Kd” value [1] was 44.5 nM and the “apparent Kd” value [2] was 46.3 nM.

With “ACUAUAUAUGAGAAGGUGAAGUGGAAACAUGAGGAUCACCCAUGUAAUACGAAGCGUAUUUUUAUCAAGGAUAUCAUAUAUAGA” the “apparent Kd” value [3] was 10.2 nM and the “apparent Kd” value [4] was 8.02 nM.
